Assay results: the RNAGym collection of RNA variant scans (doi:10.1126/science.aae0568)
Fewer inactive variants are shown than the library holds.

B1: tRNA (parent)
chain: GUUCCGUUGGCGUAAUGGUAACGCGUCUCCCUCCUAAGGAGAAGACUGCGGGUUCGAGUCCCGUACGGAACG

Variants of: B1
Experiment: yeast fitness relative to wild type (ratio to wild type); higher = fitter; tRNA-Arg(CCU), competitive growth, 37 C, YPD
Outline: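 Gene amplicons from the start population and from each of six end populations were read by 100-nucleotide paired-end sequencing. Those end populations came from pooled Saccharomyces cerevisiae strains carrying tRNA-Arg(CCU) gene variants at the native locus, competed in YPD at 37°C for 24 hours. Fitness relative to wild type was worked out from changes in genotype frequencies. Genotypes needed ≥ 100 starting reads, and estimates < 0.5 were set to 0.5.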

Variant | yeast fitness
G12C A37G G38A A45U | 0.506
U13A A45G G58C A69U A70U | 0.603
G12C C33U C46G U54A | ≤ 0.5
G12C C34U G44A G51C | ≤ 0.5
G12C U19A C27G A65C G68A | ≤ 0.5
G12C U28A C66U G68A | ≤ 0.5
G12C U16C A42C C49U | 0.594
G12C C30U C66A | ≤ 0.5
U13A C61G G68C | ≤ 0.5
U13A C27G A43C A45U U64C | 0.582
U13A G17A U32A | ≤ 0.5
U13A C30U A45C | 0.611
G12C C27G G58A | ≤ 0.5
G12C A21U C34U A42U U64A G68U | ≤ 0.5
G12C C24U C46U C49G C62A | ≤ 0.5
G12C C22U U54C C61U G68A | ≤ 0.5
U13A C22A C46U | 0.633
U13A C24U C55G | 0.537
U13A C22U A37G | 0.533
G12C C22U C31A C60G | ≤ 0.5
U13A G23A A36C G38A C60G C62G | 0.557

Variant | yeast fitness
G12C A36C A37U | ≤ 0.5
G12C A15G C29U A42U U47C C62U | ≤ 0.5
G12C C49U U53C C60G | ≤ 0.5
G12C C46U | 0.815
G12C C46A | 0.928
G12C C31U G68C | 0.505
U13A A36G | 1.02
U13A C46U U64C A69U | ≤ 0.5
U13A G23C C27G U53C | ≤ 0.5
G12C U28C U35A G38A C46G C62U | ≤ 0.5
G12C C22U U32C | 0.692
U13A A21C | 0.65
U13A A15G C22G U28A | 0.619
G12C U32G C33G | 0.543
U13A C22G G25C C27U C30G | ≤ 0.5
U13A A21C C24A G25C C66G | 0.512
U13A C27G U59C | ≤ 0.5
U13A G38C G58C | 0.798
G12C C24G C27U A43U G67A | ≤ 0.5
G12C U28C C30U C66A | ≤ 0.5
G12C A14G | 0.793

Variant | yeast fitness
U13A C62U | 1.05
U13A A15G A65G | 0.877
U13A C29U | 0.786
U13A A40C A69G | 0.629
G12C C34U G44A G52A C55U | ≤ 0.5
G12C U19A | 0.742
G12C U28A G50A | 0.606
U13A A14C C22A G48C A69U | ≤ 0.5
G12C G17C C22A A42C | ≤ 0.5
U13A C66U | 0.857
G12C C34A G58C A65C A69C | ≤ 0.5
G12C G25A C49U | 0.67
G12C G48A C66U | 0.784
U13A C33G A40G C60A | ≤ 0.5
G12C C31G C33G G48A | 0.642
G12C G25C A69U | ≤ 0.5
U13A C27G | 0.621
G12C A20U C30U C49U C55U C66U | 0.559
U13A C55U A69C | 0.599
G12C G41C C66U | 0.551
G12C U32G C33G G48C | ≤ 0.5

Variant | yeast fitness
G12C U32C A37C A45G A57C | ≤ 0.5
G12C A40G G58C C61G A65C | ≤ 0.5
U13A A40C | 0.789
U13A A40G | 0.733
G12C C62U A69U | 0.651
U13A G25C | 1.04
U13A C31U C49U C66A G67A | ≤ 0.5
U13A C33A A36U A70C | 0.518
U13A C27U A70U | 0.867
U13A A36G A43U G51A | ≤ 0.5
G12C C22A | 1
G12C U13A U16G C24G A69U | ≤ 0.5
U13A C27G A42U | 0.671
U13A C22G U32C A42C G48C C55G G63A G68C | ≤ 0.5
U13A C27U A37C C61U | ≤ 0.5
U13A C27A A36C A42U U64G | ≤ 0.5
U13A A15G U47A U64G | ≤ 0.5
G12C C24G G51C C62A U64G | 0.59
G12C C33G G44C U54A | ≤ 0.5
U13A C24U U35A A43C G50C | ≤ 0.5
G12C C27G C30G | ≤ 0.5
